Experimental findings from BindingDB's records for doi:10.1021/jm0309203 (University of Bath, 2003) are described below.

The target in one test is Mu-type opioid receptor (Homo sapiens, UniProt P35372). The test is described as follows: Binding affinity against cloned human Opioid receptor mu 1 transfected into chinese hamster ovary cells using [3H]DAMGO as radioligand. In short, it runs like this: (§1)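 Competition binding in CHO cells transfected with cloned human opioid receptors, using [3H]DAMGO (μ), [3H]Cl-DPDPE (δ) and [3H]U69,593 (κ) as displaced radioligands. Hill slopes were examined. Data are averages of two experiments, each run in triplicate.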
Chain of Mu-type opioid receptor (P35372 whole entry): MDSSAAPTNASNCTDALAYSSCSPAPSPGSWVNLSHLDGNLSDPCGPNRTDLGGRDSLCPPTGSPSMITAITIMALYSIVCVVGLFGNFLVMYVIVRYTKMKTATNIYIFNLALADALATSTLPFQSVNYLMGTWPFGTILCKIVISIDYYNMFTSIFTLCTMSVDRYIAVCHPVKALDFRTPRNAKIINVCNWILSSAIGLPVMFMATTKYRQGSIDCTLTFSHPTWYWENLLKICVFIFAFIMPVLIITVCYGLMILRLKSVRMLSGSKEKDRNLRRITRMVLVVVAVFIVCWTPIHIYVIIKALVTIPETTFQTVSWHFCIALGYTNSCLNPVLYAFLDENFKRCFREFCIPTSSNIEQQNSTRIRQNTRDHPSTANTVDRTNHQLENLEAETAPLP

The target in test [1] is Delta-type opioid receptor (Homo sapiens, UniProt P41143). The test is described as follows: Binding affinity against cloned human Opioid receptor delta 1 transfected into chinese hamster ovary cells using [3H]Cl-DPDPE as radioligand. The method in brief: as §1
Chain of Delta-type opioid receptor (P41143 whole entry): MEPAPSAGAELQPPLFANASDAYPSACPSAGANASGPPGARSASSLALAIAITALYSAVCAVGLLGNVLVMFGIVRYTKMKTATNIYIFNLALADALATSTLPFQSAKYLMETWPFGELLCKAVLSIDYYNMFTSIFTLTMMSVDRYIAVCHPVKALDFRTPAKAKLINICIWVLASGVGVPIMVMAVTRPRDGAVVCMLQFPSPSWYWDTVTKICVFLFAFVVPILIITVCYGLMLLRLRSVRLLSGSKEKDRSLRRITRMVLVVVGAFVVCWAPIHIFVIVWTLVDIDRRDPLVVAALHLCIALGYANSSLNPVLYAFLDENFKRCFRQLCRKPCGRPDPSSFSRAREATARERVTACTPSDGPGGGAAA

The term Ki denotes a measure of affinity in units of concentration, obtained from inhibition or displacement. Read a high Ki as a looser hold on the target. For `NC(=Nc1ccc2[nH]c3c(c2c1)C[C@@]1(O)C2Cc4ccc(O)c5c4[C@@]1(CCN2CC1CC1)[C@H]3O5)NCc1ccccc1` [7-benzylamino(imino)methylamino-22-cyclopropylmethyl-14-oxa-11,22-diazaheptacyclo[13.9.1.01,13.02,21.04,12.05,10.019,25]pentacosa-4(12),5(10),6,8,15,17,19(25)-heptaene-2,16-diol], the inhibition constant Ki at Mu-type opioid receptor was found to be 10 nM.

With `CCCNC(=Nc1ccc2[nH]c3c(c2c1)C[C@@]1(O)C2Cc4ccc(O)c5c4[C@@]1(CCN2CC1CC1)[C@H]3O5)NCC1CC1` [22-cyclopropylmethyl-7-cyclopropylmethylamino(propylimino)methylamino-14-oxa-11,22-diazaheptacyclo[13.9.1.01,13.02,21.04,12.05,10.019,25]pentacosa-4(12),5(10),6,8,15,17,19(25)-heptaene-2,16-diol], in test [1], the inhibitory constant (Ki) came out at 15 nM. This counts as double-digit nanomolar.
